Laboratory results taken from ChEMBL document CHEMBL4393665 (Eur J Med Chem, 2019).
pEC50, pIC50: −log10 of the molar value.

Tests used:
[1] = Half life in PBS at 1 uM by LC-MS/MS analysis; format: physicochemical
Summary of the method: (§1)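 Samples were incubated in phosphate buffer or human plasma and analysed by LC-MS/MS in product ion scan mode. Analyte concentration was monitored over incubation time. The slope of ln(concentration) versus time gave the first-order degradation rate constant k, and t1/2 was calculated from k. Ketoprofen ethyl ester served as a reference to confirm that the plasma batch was enzymatically active.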

[2] = target: T1, ATP-dependent translocase ABCB1 (Homo sapiens, UniProt P08183); test: Inhibition of P-glycoprotein (unknown origin) in MDCK-MDR1 assessed as inhibtion of calcein-AM transport incubated for 30 mins by fluorescence assay; format: cell-based
T1 sequence (P08183 whole entry): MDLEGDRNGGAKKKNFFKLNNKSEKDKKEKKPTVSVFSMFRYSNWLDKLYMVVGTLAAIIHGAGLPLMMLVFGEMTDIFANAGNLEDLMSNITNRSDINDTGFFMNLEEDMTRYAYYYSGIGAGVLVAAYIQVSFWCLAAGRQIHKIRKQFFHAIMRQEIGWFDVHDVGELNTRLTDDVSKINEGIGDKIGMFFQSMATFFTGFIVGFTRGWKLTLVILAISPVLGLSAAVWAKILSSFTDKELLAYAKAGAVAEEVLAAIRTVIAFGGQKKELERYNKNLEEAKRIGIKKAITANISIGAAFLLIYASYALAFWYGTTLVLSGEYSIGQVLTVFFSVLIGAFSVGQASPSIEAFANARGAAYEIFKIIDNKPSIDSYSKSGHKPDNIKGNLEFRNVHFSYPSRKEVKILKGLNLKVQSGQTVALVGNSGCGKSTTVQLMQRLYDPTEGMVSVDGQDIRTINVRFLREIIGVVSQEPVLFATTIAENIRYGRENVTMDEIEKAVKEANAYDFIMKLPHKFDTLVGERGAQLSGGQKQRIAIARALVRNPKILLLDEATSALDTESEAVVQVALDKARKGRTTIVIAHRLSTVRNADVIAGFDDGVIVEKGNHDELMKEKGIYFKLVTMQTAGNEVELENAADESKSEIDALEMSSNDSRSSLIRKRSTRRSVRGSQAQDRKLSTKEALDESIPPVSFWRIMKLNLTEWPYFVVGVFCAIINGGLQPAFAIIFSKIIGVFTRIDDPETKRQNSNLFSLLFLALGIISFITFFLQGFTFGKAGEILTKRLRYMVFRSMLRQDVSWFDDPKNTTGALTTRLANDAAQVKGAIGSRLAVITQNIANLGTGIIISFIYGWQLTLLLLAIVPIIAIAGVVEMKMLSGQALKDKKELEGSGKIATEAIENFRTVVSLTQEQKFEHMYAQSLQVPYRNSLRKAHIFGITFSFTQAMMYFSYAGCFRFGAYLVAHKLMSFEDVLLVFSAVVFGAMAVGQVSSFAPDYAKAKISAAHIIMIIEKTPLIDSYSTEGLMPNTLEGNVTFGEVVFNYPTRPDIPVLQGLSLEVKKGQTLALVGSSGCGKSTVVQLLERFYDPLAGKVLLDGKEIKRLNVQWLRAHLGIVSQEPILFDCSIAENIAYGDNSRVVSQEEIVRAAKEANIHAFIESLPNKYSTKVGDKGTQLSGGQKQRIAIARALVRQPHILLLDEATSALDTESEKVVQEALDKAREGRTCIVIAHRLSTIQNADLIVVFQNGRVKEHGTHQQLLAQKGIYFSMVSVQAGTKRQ

[3] = target: T1, ATP-dependent translocase ABCB1; test: Inhibition of P-glycoprotein (unknown origin) in MDCK-MDR1 assessed as reduction of ATP consumption pre-incubated for 2 hrs followed by substrate addition shaken for 5 mins by luminescence assay; format: cell-based; details: mdck-mdr1, 5 min
[4] = target: T1, ATP-dependent translocase ABCB1; test: Inhibition of P-glycoprotein-mediated Rhodamine-123 efflux in human K562/DOX cells assessed as […] at 1 uM […] by flow cytometry relative to control; format: cell-based; parameters: scale not given: the % may be the effect or the level left; details: 0.5 h
Summary of the method: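 K562/DOX cells were loaded with 5 µM rhodamine-123 for 30 min. They were then washed and held 10 min in rhodamine-free medium, with or without modulator at 1.0 µM. Verapamil at 3.0 µM was the reference. Flow cytometry median fluorescence after efflux was divided by that after uptake and expressed as a percentage. Mean ± SE of three independent experiments.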

[5] = target: T1, ATP-dependent translocase ABCB1; test: Inhibition of P-gp in human K562/DOX cells assessed as drug level causing maximum increase in nuclear pirarubicin concentration incubated for 30 mins by spectroflurometry relative to control; format: cell-based; details: 0.5 h
Summary of the method: (§2)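 Pirarubicin uptake into nuclei was measured in P-gp-overexpressing, doxorubicin-resistant K562/DOX cells. [I]0.5 is the modulator concentration giving a half-maximal increase (α = 0.5) in nuclear pirarubicin concentration. αmax is the maximum increase obtainable in resistant cells. Mean ± SE of three independent experiments.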

[6] = target: T1, ATP-dependent translocase ABCB1; test: Inhibition of P-gp in human K562/DOX cells assessed as drug level causing 50% increase in nuclear pirarubicin concentration incubated for 30 mins by spectroflurometry; format: cell-based; details: read-out: I0.5; summary of the method: as §2
[7] = Half life in human plasma at 1 uM by LC-MS/MS analysis; format: ADME, cell-free; summary of the method: as §1
[8] = target: T2, Broad substrate specificity ATP-binding cassette transporter ABCG2 (Homo sapiens, UniProt Q9UNQ0); test: Inhibition of BCRP (unknown origin) in MDCK-BCRP assessed as inhibtion of hoechst 33342 transport incubated for 30 mins by fluorescence assay
T2 sequence (Q9UNQ0 whole entry): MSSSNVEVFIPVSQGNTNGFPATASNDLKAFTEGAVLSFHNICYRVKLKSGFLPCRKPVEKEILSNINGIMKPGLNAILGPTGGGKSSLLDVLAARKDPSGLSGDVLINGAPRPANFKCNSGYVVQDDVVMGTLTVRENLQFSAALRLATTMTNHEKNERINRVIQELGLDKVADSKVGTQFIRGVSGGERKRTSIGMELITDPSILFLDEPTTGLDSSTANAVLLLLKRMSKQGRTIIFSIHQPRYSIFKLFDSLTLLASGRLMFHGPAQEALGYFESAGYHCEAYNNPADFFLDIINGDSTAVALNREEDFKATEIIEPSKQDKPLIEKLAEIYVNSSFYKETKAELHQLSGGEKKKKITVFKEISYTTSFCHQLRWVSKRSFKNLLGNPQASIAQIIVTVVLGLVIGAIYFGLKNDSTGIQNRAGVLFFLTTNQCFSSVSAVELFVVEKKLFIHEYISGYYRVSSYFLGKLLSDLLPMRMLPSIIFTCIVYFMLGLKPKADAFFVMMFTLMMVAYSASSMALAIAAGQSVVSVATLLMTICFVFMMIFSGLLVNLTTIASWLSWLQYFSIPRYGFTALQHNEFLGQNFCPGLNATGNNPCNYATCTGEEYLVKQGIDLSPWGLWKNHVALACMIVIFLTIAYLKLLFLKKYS

[9] = target: T1, ATP-dependent translocase ABCB1; test: Inhibition of P-glycoprotein-mediated Rhodamine-123 efflux in human K562 cells assessed as Rhodamine-123 accumulation at 1 uM preincubated for 15 mins followed by Rhodamine-123 addition measured after 30 mins by flow cytometry; format: cell-based; details: k562, 0.5 h

half-life at 1 µM [1] [h]	pEC50 [2]	inhibition (INH) [3]	Activity [4] [%]	Alpha max [5]	pIC50 [6]	half-life at 1 µM [7] [h]	pEC50 [8]	inhibition (INH) [9]	SMILES
> 4	6.28	Not Active	92.8	0.94	7.70	> 4	5.42	Not Active	COc1cc(/C=C/C(=O)OCCCCCCN(C)CCCCOC(=O)c2c3ccccc3cc3ccccc23)cc(OC)c1OC
> 4	6.68	Not Active	58.4	0.99	7.22	> 4	5.09	Not Active	COc1cc(/C=C/C(=O)OCCCCCCCN(C)CCCOC(=O)c2cc(OC)c(OC)c(OC)c2)cc(OC)c1OC
